Insulin prom act – activators of insulin promoter-driven GFP, primary screen, imaging, TRM-6 cells, eGFP reporter, cell count; plate-scaled: unstimulated 0, stimulated control 100; activation, % at 2 µM; 130,000 tested, 0.81% active; AID 1296, 2008;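 active = activation at 2 µM above a set limit, confirmed on inspection of the cell images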;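 note: share of cells whose green reporter signal exceeds an intensity cutoff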
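System: human fetal islet-derived TRM-6 cells with tamoxifen-inducible insulin promoter–eGFP reporter; input: seeding density of 1,000 cells per well; buffer or medium: Low-glucose (5.5 mM) medium with tamoxifen; incubation: compound exposure 48 h, 37 °C; measured by: high-content imaging of fixed cells with Hoechst nuclear stain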
Active calls of the source: *. Many of the other results were omitted from the sample, so hits are more common in it than they were.

SMILES	Insulin prom act
COc1ccc(CNc2nc3ccccc3n2Cc2ccc(Cl)cc2)cc1OC	7
COc1cccc(C2Nc3ccccc3C(=O)N2O)c1O (stereo unspecified)	7
COc1ccccc1Oc1coc2c(CN3CCN(C)CC3)c(O)ccc2c1=O	8
CCN1C(=O)/C(=C/C=C2/Sc3ccc4ccccc4c3N2CCO)SC1=S	179
CCOC(=O)C1CCCN(C(=S)Nc2ccc(OC)cc2)C1 (stereo unspecified)	0
NC(=O)c1ccsc1NC(=O)Cc1ccc([N+](=O)[O-])cc1	-7
Cc1nc2ccccc2n2c(-c3ccccc3)c3c(=O)n(C)c(=O)n(C)c3c12	171
Cn1cc(CN2CCCC(CO)(Cc3ccccc3)C2)cn1 (stereo unspecified)	-7
CC(C(=O)Nc1cc([N+](=O)[O-])ccc1Cl)N1CCN(c2ccc(O)cc2)CC1 (stereo unspecified)	-72
Cc1ccc(OCC(=O)Nc2cc(S(=O)(=O)N3CCCCC3)ccc2C)c([N+](=O)[O-])n1	-10
COc1ccc(F)cc1S(=O)(=O)N1CCCN(S(=O)(=O)c2cc(F)ccc2OC)CC1	-75
C/C=C/C=N/Nc1nc(C)cc(=O)[nH]1	6
COc1cc(/C=C(\C#N)c2nc3ccccc3n2C)cc(OC)c1O	479*
CCOC(=O)C1CCCN(C(=O)c2cccs2)C1 (stereo unspecified)	169
O=C(Cn1cc(C(=O)c2ccco2)c2ccccc21)NCc1ccco1	97*
CCOC(=O)c1cnc2c(C)c(-c3ccccc3)[nH]n2c1=O	0
CCCC(C)C(=O)NCc1ccc2c(c1)OCO2 (stereo unspecified)	3
CN(C)c1ccc(/C=C(/C#N)C(=O)NCc2ccccc2)o1	227*
Cc1nn(-c2ccccc2)c(C)c1/C=N/NC(=O)c1cc(-c2ccccc2)n[nH]1	125*
O=C(Nn1c(Cc2cccs2)nc2ccccc2c1=O)c1ccc(F)c(F)c1	419*
COCCn1c(N)c(Sc2ccc([N+](=O)[O-])cc2)c(=O)[nH]c1=O	-6
Cc1nn2c(-c3cccc(NC(=O)c4ccco4)c3)nnc2c2ccccc12	263
O=C(CNC(=O)c1ccc(S(=O)(=O)N2CCCCC2)cc1)N/N=C/c1ccco1	114
Cc1ccc(S(=O)(=O)Nc2ccc(N3CCOCC3)cc2)cc1	81*
CSc1nccc(-c2nn(-c3ccc(C)cc3)ccc2=O)n1	-8
SMILES	Insulin prom act
O=C(CCSc1nnc(-c2ccco2)o1)N1CCOCC1	8
COc1ccc(N2CCN(S(=O)(=O)c3ccc(Cl)s3)CC2)cc1	2
COCC(C)NC(=O)c1cccc(Cl)c1 (stereo unspecified)	0
CC(C)CCN1CCN(CC(c2ccccc2)c2ccccc2)CC1CCO (stereo unspecified)	8
CCN(CC)S(=O)(=O)c1ccc(NC2c3ncccc3C(=O)N2Cc2ccccc2)cc1 (stereo unspecified)	7
O=C1CCC(C(=O)Nc2cccc(S(=O)(=O)N3CCOCC3)c2)N1 (stereo unspecified)	0
Cn1ncc(N=Cc2ccccc2)c1C(=O)Nc1cccc(Cl)c1	-5
CCOC(=O)C1CCCN(C(=O)C2CC(=O)N(c3ccc(C)cc3)C2)C1 (stereo unspecified)	-15
COc1ccc(C2=CC(=O)OC(C)(c3ccccc3)O2)cc1 (stereo unspecified)	-2
Cc1ccc(CNC(=O)C2CCN(S(=O)(=O)c3c(C)noc3C)CC2)cc1	76*
N#CC(=C1CCCC1)c1nc(-c2ccccc2)cs1	3
COc1cc(NS(=O)(=O)c2ccc(Nc3nc(-c4ccccc4)cs3)cc2)nc(OC)n1	-3
CSc1ccc(S(=O)(=O)Nc2ccc(F)cc2)cc1	420*
Cc1ccc(OCC(=O)NNC(=O)c2cccnc2)cc1C	7
Cc1ccc(S(=O)(=O)Nc2ccc(N(C)C)cc2)cc1	0
COc1ccc(-n2c(C(C)n3nc(C)c([N+](=O)[O-])c3C)n[nH]c2=S)cc1 (stereo unspecified)	515*
COC(=O)C1=NN(c2ccc(Cl)cc2)C2C(=O)N(c3ccccc3OC)C(=O)C12 (stereo unspecified)	-3
C=CCn1c(SCC(=O)NC2CCCCC2)nnc1-c1ccc(OC)cc1	114
Cc1c(C(=O)NN)nn(-c2ccc(Cl)cc2)c(=O)c1C#N	0
Fc1ccc(NCc2n[nH]c(=S)n2Cc2ccccc2)cc1	0
CCOC(=O)c1cc2ccccc2n1CCN(CC)CC	78*
Cc1c(N(C(=O)CNC(=O)c2ccccc2)C2(C(=O)NC3CCCCC3)CCCCC2)c(=O)n(-c2ccccc2)n1C	147
Cc1ccc(N=C(NO)c2nonc2N)cc1	6
Cn1c(SCC(=O)C(C)(C)C)nnc1-c1ccncc1	0
O=C(O)/C=C/C(=O)c1ccc2c(c1)NC(=O)CO2	7
SMILES	Insulin prom act
O=C(CCOc1ccccc1F)N1CCN(c2ccccc2O)CC1	0
O=S(=O)(NCC1NCCc2ccccc21)c1ccccc1 (stereo unspecified)	-9
CCS(=O)(=O)Nc1ccc(C2=NN(S(C)(=O)=O)C(c3cccs3)C2)cc1 (stereo unspecified)	106
CC(C)(C)c1ccc(-c2n[nH]c(=S)n2/N=C/c2ccncc2)cc1	-8
Cc1nc(NC(=O)COc2ccccc2)sc1C(=O)Nc1ccccc1	4
CC(C)(C(=O)c1ccccc1)/[N+]([O-])=C/c1ccc(Br)cc1	-7

Screens as filed in PubChem BioAssay.
